pIC50: −log10 of the molar value.
Experiments:
[1] = test system: NCI-H460; assay: Inhibition of human H460 cell growth; assay type: functional, cell-based
In short: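 H460 cells grown in RPMI-1640 with 10% FCS, seeded in duplicate in log phase. Drug from DMSO stock added 24 h after seeding for 1 h exposure. Cells counted 72 h later by Coulter counter. IC50 is the concentration giving 50% growth decrease versus untreated control; mean ± SD of at least three experiments.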

[2] = molecular target: T1, DNA topoisomerase 1 (Homo sapiens) (UniProt P11387); assay: Activity against human Top1-mediated DNA cleavage after 10 mins; assay type: functional
T1 sequence (whole entry): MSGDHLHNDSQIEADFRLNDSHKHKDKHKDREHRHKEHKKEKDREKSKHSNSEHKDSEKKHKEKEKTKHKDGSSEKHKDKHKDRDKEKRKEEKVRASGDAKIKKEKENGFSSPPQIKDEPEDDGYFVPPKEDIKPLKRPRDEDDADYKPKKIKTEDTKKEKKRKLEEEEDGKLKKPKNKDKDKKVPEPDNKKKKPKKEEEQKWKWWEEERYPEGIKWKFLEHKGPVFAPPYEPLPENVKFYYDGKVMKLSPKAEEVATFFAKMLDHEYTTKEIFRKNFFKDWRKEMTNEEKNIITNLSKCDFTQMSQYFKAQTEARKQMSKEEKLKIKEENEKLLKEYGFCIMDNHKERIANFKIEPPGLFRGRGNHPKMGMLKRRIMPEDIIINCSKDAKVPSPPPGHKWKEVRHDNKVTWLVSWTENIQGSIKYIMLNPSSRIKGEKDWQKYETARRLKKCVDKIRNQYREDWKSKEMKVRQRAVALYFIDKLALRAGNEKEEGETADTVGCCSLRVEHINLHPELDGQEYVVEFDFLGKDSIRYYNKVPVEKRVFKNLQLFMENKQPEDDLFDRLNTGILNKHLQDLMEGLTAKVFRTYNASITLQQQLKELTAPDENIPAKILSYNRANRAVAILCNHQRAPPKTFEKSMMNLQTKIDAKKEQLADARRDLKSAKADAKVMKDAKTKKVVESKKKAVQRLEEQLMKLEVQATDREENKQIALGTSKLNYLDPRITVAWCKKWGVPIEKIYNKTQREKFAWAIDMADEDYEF
In short: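 Purified full-length human recombinant top1 from GST-tagged yeast expression (640 ng per reaction), 3′-end-labelled 751-bp SV40 DNA fragment, pH 7.6 Tris buffer with 150 mM KCl, 5 mM MgCl2. 30 min at 37 °C, then 0.6 M NaCl added to reverse cleavage. Cleavage bands on denaturing gel quantified by phosphorimaging as cleaved/uncleaved radioactivity ratio, relative to 30 min level (100%).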

[3] = test system: Mus musculus; assay: Toxicity in nude athymic mouse at 1 mg/kg, iv; assay type: organism-based; parameters: dose 1 mg/kg, route intravenous; details: in vivo
[4] = test system: Mus musculus; assay: Toxicity in nude athymic mouse at 4 mg/kg, iv; assay type: organism-based; parameters: dose 4 mg/kg, route intravenous; details: in vivo
[5] = test system: MKN-28; assay: Antitumor activity against human MKN28 cell line xenografted in nude athymic mouse at 1 mg/kg, po measured as tumor volume inhibition relative to control; assay type: functional
In short: (§1)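 Tumour fragments implanted on both flanks of nude athymic mice at day 0. Dosing iv or po started when tumours were just palpable (day 3-4). Tumour volume inhibition (%) is treated over control, 20 days after last treatment.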

[6] = test system: MKN-28; assay: Antitumor activity against human MKN28 cell line xenografted in nude athymic mouse at 2 mg/kg, po measured as tumor volume inhibition relative to control; assay type: functional; in short: as §1
[7] = test system: MKN-28; assay: Antitumor activity against human MKN28 cell line xenografted in nude athymic mouse at 4 mg/kg, po measured as tumor volume inhibition relative to control; assay type: functional; in short: as §1
[8] = test system: MKN-28; assay: Antitumor activity against human MKN28 cell line xenografted in nude athymic mouse at 1 mg/kg, po measured as log10 of cell kill to reach 1000 mm3 tumor volume; assay type: functional
[9] = test system: MKN-28; assay: Antitumor activity against human MKN28 cell line xenografted in nude athymic mouse at 2 mg/kg, po measured as log10 of cell kill to reach 1000 mm3 tumor volume; assay type: functional
[10] = test system: MKN-28; assay: Antitumor activity against human MKN28 cell line xenografted in nude athymic mouse at 4 mg/kg, po measured as log10 of cell kill to reach 1000 mm3 tumor volume; assay type: functional
[11] = test system: MKN-28; assay: Antitumor activity against human MKN28 cell line xenografted in nude athymic mouse at 1 mg/kg, po measured as body weight loss; assay type: functional
[12] = test system: MKN-28; assay: Antitumor activity against human MKN28 cell line xenografted in nude athymic mouse at 2 mg/kg, po measured as body weight loss; assay type: functional
[13] = test system: MKN-28; assay: Antitumor activity against human MKN28 cell line xenografted in nude athymic mouse at 4 mg/kg, po measured as body weight loss; assay type: functional
[14] = test system: Mus musculus; assay: Toxicity in nude athymic mouse at 1 mg/kg, po; assay type: organism-based; parameters: dose 1 mg/kg, route oral; details: in vivo
[15] = test system: Mus musculus; assay: Toxicity in nude athymic mouse at 2 mg/kg, po; assay type: organism-based; parameters: dose 2 mg/kg, route oral; details: in vivo
[16] = test system: Mus musculus; assay: Toxicity in nude athymic mouse at 4 mg/kg, po; assay type: organism-based; parameters: dose 4 mg/kg, route oral; details: in vivo
[17] = test system: MKN-28; assay: Antitumor activity against human MKN28 cell line xenografted in nude athymic mouse at 5 mg/kg, po measured as tumor volume inhibition relative to control; assay type: functional
In short: (§2)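 MKN-28 human gastric carcinoma tumor fragments inoculated on both flanks of nude athymic mice at day 0. Oral dosing began when tumors were just palpable (day 3-4). Read-out was tumor volume inhibition (%) of treated over control animals, 20 days after the last treatment. Groups of 4 mice.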

[18] = test system: MKN-28; assay: Antitumor activity against human MKN28 cell line xenografted in nude athymic mouse at 9 mg/kg, po measured as tumor volume inhibition relative to control; assay type: functional; in short: as §2
[19] = test system: MKN-28; assay: Antitumor activity against human MKN28 cell line xenografted in nude athymic mouse at 15 mg/kg, po measured as tumor volume inhibition relative to control; assay type: functional; in short: as §2
[20] = test system: MKN-28; assay: Antitumor activity against human MKN28 cell line xenografted in nude athymic mouse at 5 mg/kg, po measured as log10 of cell kill to reach 1000 mm3 tumor volume; assay type: functional
[21] = test system: MKN-28; assay: Antitumor activity against human MKN28 cell line xenografted in nude athymic mouse at 9 mg/kg, po measured as log10 of cell kill to reach 1000 mm3 tumor volume; assay type: functional
[22] = test system: MKN-28; assay: Antitumor activity against human MKN28 cell line xenografted in nude athymic mouse at 15 mg/kg, po measured as log10 of cell kill to reach 1000 mm3 tumor volume; assay type: functional
[23] = test system: MKN-28; assay: Antitumor activity against human MKN28 cell line xenografted in nude athymic mouse at 5 mg/kg, po measured as body weight loss; assay type: functional
In short: (§3)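 Nude athymic mice bearing MKN-28 human gastric carcinoma xenografts, from tumor fragments inoculated on both flanks at day 0. Oral treatment started when tumors were just palpable (day 3-4). Body weight loss (%) and toxicity were recorded per dose group, with toxicity given as a count over 4 mice.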

[24] = test system: MKN-28; assay: Antitumor activity against human MKN28 cell line xenografted in nude athymic mouse at 9 mg/kg, po measured as body weight loss; assay type: functional; in short: as §3
[25] = test system: MKN-28; assay: Antitumor activity against human MKN28 cell line xenografted in nude athymic mouse at 15 mg/kg, po measured as body weight loss; assay type: functional; in short: as §3
[26] = test system: Mus musculus; assay: Toxicity in nude athymic mouse at 5 mg/kg, po; assay type: organism-based; parameters: dose 5 mg/kg, route oral; details: in vivo; in short: as §3
[27] = test system: Mus musculus; assay: Toxicity in nude athymic mouse at 9 mg/kg, po; assay type: organism-based; parameters: dose 9 mg/kg, route oral; details: in vivo; in short: as §3
[28] = test system: Mus musculus; assay: Toxicity in nude athymic mouse at 15 mg/kg, po; assay type: organism-based; parameters: dose 15 mg/kg, route oral; details: in vivo; in short: as §3

In the case of `CC[C@@]1(O)C(=O)OCc2c1cc1n(c2=O)Cc2c-1nc1ccccc1c2/C=N\OCCN(CCCCN(CCCNC(=O)OC(C)(C)C)C(=O)OC(C)(C)C)C(=O)OC(C)(C)C`, the pIC50 [1] was 5.97.

`CC[C@@]1(O)C(=O)OCc2c1cc1n(c2=O)Cc2c-1nc1ccccc1c2/C=N\OCCNC(=O)OC(C)(C)C` was tested, and the pIC50 [1] was 7.08.

Work on `CC[C@@]1(O)C(=O)OCc2c1cc1n(c2=O)Cc2c-1nc1ccccc1c2CNCCCNCCCCNCCCN` yielded a pIC50 [1] of 5.84 and an Activity [2] of 60%.

`CC[C@@]1(O)C(=O)OCc2c1cc1n(c2=O)Cc2c-1nc1ccccc1c2/C=N/CCCN(CCCCNC(=O)OC(C)(C)C)C(=O)OC(C)(C)C` was tested, and the pIC50 [1] was 7.82, the Activity [3] was “Non-toxic” and the Activity [4] was “Non-toxic”.

For `CC[C@@]1(O)C(=O)OCc2c1cc1n(c2=O)Cc2c-1nc1ccccc1c2/C=N/CCCN(CCCCN(CCCNC(=O)OC(C)(C)C)C(=O)OC(C)(C)C)C(=O)OC(C)(C)C`, the pIC50 [1] was 7.54, the inhibition in vivo at 1 mg/kg [5] was 28% and the inhibition in vivo at 2 mg/kg [6] was 62%. It also gave an inhibition in vivo at 4 mg/kg [7] of 72%, an Activity [8] of 0.1 and an Activity [9] of 0.5. For the same compound, the Activity [10] was 1, the Activity [11] was 5% and the Activity [12] was 1%. For the same compound, the Activity [13] was 7%, the Activity [14] was “Non-toxic” and the Activity [15] was “Non-toxic”. For the same compound, the Activity [16] was “Non-toxic”.

Compound `CC[C@@]1(O)C(=O)OCc2c1cc1n(c2=O)Cc2c-1nc1ccccc1c2/C=N\OCCNCCCCNCCCN` has a pIC50 [1] of 5.97 and an Activity [2] of 60%.

Work on `CCc1c2c(nc3ccc(O)cc13)-c1cc3c(c(=O)n1C2)COC(=O)[C@]3(O)CC` [7-ETHYL-10-HYDROXYCAMPTOTHECIN] yielded a pIC50 [1] of 7.10.

`CC[C@@]1(O)C(=O)OCc2c1cc1n(c2=O)Cc2c-1nc1ccccc1c2/C=N\OCCN(CCCCNC(=O)OC(C)(C)C)C(=O)OC(C)(C)C` was tested, and the pIC50 [1] was 5.94.

With `CC[C@@]1(O)C(=O)OCc2c1cc1n(c2=O)Cc2c-1nc1ccccc1c2/C=N\OCCNCCCCN` the pIC50 [1] was 5.94 and the Activity [2] was 60%.

`CC[C@@]1(O)C(=O)OCc2c1cc1n(c2=O)Cc2c-1nc1ccccc1c2/C=N\OCCCNC(=O)OC(C)(C)C` gave a pIC50 [1] of 6.52.

`CC[C@@]1(O)C(=O)OCc2c1cc1n(c2=O)Cc2c-1nc1ccccc1c2/C=N\OCCCN` gave a pIC50 [1] of 5.75.

For `CC[C@@]1(O)C(=O)OCc2c1cc1n(c2=O)Cc2c-1nc1ccccc1c2CNCCCN(CCCCN(CCCNC(=O)OC(C)(C)C)C(=O)OC(C)(C)C)C(=O)OC(C)(C)C`, the pIC50 [1] was 5.85.

`CC[C@@]1(O)C(=O)OCc2c1cc1n(c2=O)Cc2c-1nc1ccccc1c2CN(CCCN(CCCCN(CCCNC(=O)OC(C)(C)C)C(=O)OC(C)(C)C)C(=O)OC(C)(C)C)C(=O)OC(C)(C)C` was tested, and the pIC50 [1] was 5.49.

For `CC[C@@]1(O)C(=O)OCc2c1cc1n(c2=O)Cc2cc3c(CN(C)C)c(O)ccc3nc2-1` [TOPOTECAN], the inhibition in vivo at 5 mg/kg [17] was 80%, the inhibition in vivo at 9 mg/kg [18] was 91% and the inhibition in vivo at 15 mg/kg [19] was 98%. For the same compound, the Activity [20] was 1.3, the Activity [21] was 1.7 and the Activity [22] was 2.1. For the same compound, the Activity [23] was 0%, the Activity [24] was 0% and the Activity [25] was 8%. For the same compound, the Activity [26] was “Non-toxic”, the Activity [27] was “Non-toxic” and the Activity [28] was “Non-toxic”.

— ChEMBL document CHEMBL1146009, “Synthesis and cytotoxic activity of polyamine analogues of camptothecin” (J Med Chem, 2006)
